Results as given in ChEMBL document CHEMBL2346519, “Substituted indolin-2-ones as p90 ribosomal S6 protein kinase 2 (RSK2) inhibitors: Molecular docking simulation and structure-activity relationship analysis” (Bioorg Med Chem, 2013).

Experiments:
[1] = target: Tyrosine-protein kinase Lck (Homo sapiens) (UniProt P06239); conditions: 10 uM
[2] = target: Ribosomal protein S6 kinase alpha-5 (Homo sapiens) (UniProt O75582); conditions: 3 uM
[3] = target: Ribosomal protein S6 kinase alpha-5 (Homo sapiens) (UniProt O75582); test: Inhibition of MSK1 (unknown origin) at 10 uM after 10 mins by mobility shift assay relative to control
[4] = target: Fibroblast growth factor receptor 3 (Homo sapiens) (UniProt P22607); conditions: 10 uM
[5] = target: Platelet-derived growth factor receptor alpha (Homo sapiens) (UniProt P16234); test: Inhibition of PDGFRalpha (unknown origin) at 3 uM after 10 mins by mobility shift assay relative to control
[6] = target: Proto-oncogene tyrosine-protein kinase Src (Homo sapiens) (UniProt P12931); test: Inhibition of SRC (unknown origin) at 3 uM after 10 mins by mobility shift assay relative to control
[7] = target: Vascular endothelial growth factor receptor 2 (Homo sapiens) (UniProt P35968); conditions: 10 uM
[8] = target: Tyrosine-protein kinase Lyn (Homo sapiens) (UniProt P07948); test: Inhibition of LYN-A (unknown origin) at 10 uM after 10 mins by mobility shift assay relative to control
[9] = target: T1, RAC-alpha serine/threonine-protein kinase (Homo sapiens, UniProt P31749); test: Inhibition of AKT1 (unknown origin) at 3 uM after 10 mins by mobility shift assay relative to control
T1 sequence (P31749 whole entry): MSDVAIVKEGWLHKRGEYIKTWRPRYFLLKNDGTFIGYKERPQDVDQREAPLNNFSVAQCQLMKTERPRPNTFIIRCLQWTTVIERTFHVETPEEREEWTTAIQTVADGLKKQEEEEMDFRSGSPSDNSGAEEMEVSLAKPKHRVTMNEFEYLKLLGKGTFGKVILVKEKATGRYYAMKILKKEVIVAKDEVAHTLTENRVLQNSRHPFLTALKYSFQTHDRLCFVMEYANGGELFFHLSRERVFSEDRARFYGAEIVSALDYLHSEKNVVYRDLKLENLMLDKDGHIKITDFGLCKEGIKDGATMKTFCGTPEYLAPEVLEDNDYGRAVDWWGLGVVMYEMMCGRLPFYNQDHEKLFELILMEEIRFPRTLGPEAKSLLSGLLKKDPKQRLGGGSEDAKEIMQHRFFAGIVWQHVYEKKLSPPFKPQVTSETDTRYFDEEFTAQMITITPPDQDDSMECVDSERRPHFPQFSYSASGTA

[10] = target: 3-phosphoinositide-dependent protein kinase 1 (Homo sapiens) (UniProt O15530); test: Inhibition of PDK1 (unknown origin) at 3 uM after 10 mins by mobility shift assay relative to control
[11] = target: Mitogen-activated protein kinase 9 (Homo sapiens) (UniProt P45984); test: Inhibition of JNK2 (unknown origin) at 3 uM after 10 mins by mobility shift assay relative to control
[12] = target: Mitogen-activated protein kinase 9 (Homo sapiens) (UniProt P45984); test: Inhibition of JNK2 (unknown origin) at 10 uM after 10 mins by mobility shift assay relative to control
[13] = target: Fibroblast growth factor receptor 1 (Homo sapiens) (UniProt P11362); conditions: 3 uM
[14] = target: T2, Ribosomal protein S6 kinase alpha-3 (Homo sapiens, UniProt P51812); conditions: 3 uM
T2 sequence (P51812 whole entry): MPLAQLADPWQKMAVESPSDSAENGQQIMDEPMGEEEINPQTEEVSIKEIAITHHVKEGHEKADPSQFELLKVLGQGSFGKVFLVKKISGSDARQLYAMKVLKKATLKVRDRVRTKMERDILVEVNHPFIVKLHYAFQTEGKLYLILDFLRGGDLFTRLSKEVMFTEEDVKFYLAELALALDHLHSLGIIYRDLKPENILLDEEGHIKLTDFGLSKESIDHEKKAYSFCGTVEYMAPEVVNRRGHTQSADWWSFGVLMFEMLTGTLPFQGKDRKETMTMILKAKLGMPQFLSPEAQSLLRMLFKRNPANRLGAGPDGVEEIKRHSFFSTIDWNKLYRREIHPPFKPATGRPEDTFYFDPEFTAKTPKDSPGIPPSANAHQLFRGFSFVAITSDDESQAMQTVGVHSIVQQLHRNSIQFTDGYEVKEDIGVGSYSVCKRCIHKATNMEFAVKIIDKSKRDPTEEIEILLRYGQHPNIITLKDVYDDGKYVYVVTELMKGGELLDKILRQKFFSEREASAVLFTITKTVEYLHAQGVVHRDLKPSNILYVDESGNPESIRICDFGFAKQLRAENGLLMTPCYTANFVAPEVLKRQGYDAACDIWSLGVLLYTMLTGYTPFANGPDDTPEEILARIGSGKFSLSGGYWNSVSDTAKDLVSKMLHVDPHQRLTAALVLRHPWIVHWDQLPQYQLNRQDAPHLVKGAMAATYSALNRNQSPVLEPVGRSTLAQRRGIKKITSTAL

[15] = target: Hepatocyte growth factor receptor (Homo sapiens) (UniProt P08581); test: Inhibition of c-MET (unknown origin) at 3 uM after 10 mins by mobility shift assay relative to control
[16] = target: Glycogen synthase kinase-3 beta (Homo sapiens) (UniProt P49841); conditions: 3 uM
[17] = target: Mitogen-activated protein kinase 3 (Homo sapiens) (UniProt P27361); test: Inhibition of ERK1 (unknown origin) at 10 uM after 10 mins by mobility shift assay relative to control
[18] = target: Protein kinase C alpha type (Homo sapiens) (UniProt P17252); test: Inhibition of PKC alpha (unknown origin) using PIP2 as substrate at 3 uM after 1 hr by Kinase-Glo assay relative to control
[19] = target: T3, Mitogen-activated protein kinase 14 (Homo sapiens, UniProt Q16539); conditions: 10 uM
T3 sequence (Q16539 whole entry): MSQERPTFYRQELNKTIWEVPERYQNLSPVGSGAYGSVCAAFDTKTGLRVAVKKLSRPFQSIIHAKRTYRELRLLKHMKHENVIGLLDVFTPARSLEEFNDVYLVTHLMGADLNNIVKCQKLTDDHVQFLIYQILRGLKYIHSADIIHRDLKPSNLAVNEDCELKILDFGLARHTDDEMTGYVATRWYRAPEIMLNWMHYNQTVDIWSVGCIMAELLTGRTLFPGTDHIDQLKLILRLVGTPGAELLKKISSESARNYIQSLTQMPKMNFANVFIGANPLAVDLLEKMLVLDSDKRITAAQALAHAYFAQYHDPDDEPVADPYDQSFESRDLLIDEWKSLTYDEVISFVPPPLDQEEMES

[20] = target: T3, Mitogen-activated protein kinase 14; conditions: 3 uM
[21] = target: Tyrosine-protein kinase Lyn (Homo sapiens) (UniProt P07948); test: Inhibition of LYNA (unknown origin) at 3 uM after 10 mins by mobility shift assay relative to control
[22] = target: Aurora kinase B (Homo sapiens) (UniProt Q96GD4); test: Inhibition of Aurora B (unknown origin) at 3 uM after 10 mins by mobility shift assay relative to control
[23] = target: Serine/threonine-protein kinase pim-1 (Homo sapiens) (UniProt P11309); test: Inhibition of PIM1 (unknown origin) at 10 uM after 10 mins by mobility shift assay relative to control
[24] = target: Tyrosine-protein kinase Lck (Homo sapiens) (UniProt P06239); conditions: 3 uM
[25] = target: Hepatocyte growth factor receptor (Homo sapiens) (UniProt P08581); test: Inhibition of c-MET (unknown origin) at 10 uM after 10 mins by mobility shift assay relative to control
[26] = target: T2, Ribosomal protein S6 kinase alpha-3; test: Inhibition of RSK2 (unknown origin) using AKRRRLSSLRA as substrate after 60 mins by fluorescence assay
[27] = target: Protein kinase C alpha type (Homo sapiens) (UniProt P17252); test: Inhibition of PKC alpha (unknown origin) using PIP2 as substrate at 10 uM after 1 hr by Kinase-Glo assay relative to control
[28] = target: 3-phosphoinositide-dependent protein kinase 1 (Homo sapiens) (UniProt O15530); test: Inhibition of PDK1 (unknown origin) at 10 uM after 10 mins by mobility shift assay relative to control
[29] = target: T2, Ribosomal protein S6 kinase alpha-3; test: Inhibition of RSK2 (unknown origin) using AKRRRLSSLRA as substrate at 10 uM after 60 mins by fluorescence assay relative to control
[30] = target: Proto-oncogene tyrosine-protein kinase Src (Homo sapiens) (UniProt P12931); conditions: 10 uM
[31] = target: Serine/threonine-protein kinase pim-1 (Homo sapiens) (UniProt P11309); test: Inhibition of PIM1 (unknown origin) at 3 uM after 10 mins by mobility shift assay relative to control
[32] = target: T3, Mitogen-activated protein kinase 14; test: Inhibition of p38alpha (unknown origin) after 10 mins by mobility shift assay
MCF7 = test: Cytotoxicity against human MCF7 cells assessed as growth inhibition after 48 hrs by MTT assay; format: functional, cell-based; conditions: MCF7, 48 h
Outline: (§1)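 MCF-7 cells grown in DMEM plus 10% FBS and PC 3 cells in F-12K, both seeded at 5 × 10^3 per well. Cells were exposed to compounds at various concentrations for 48 h. MTT was then added for 4 h at 37 °C in 5% CO2, formazan was dissolved in DMSO, and absorbance was read at 570 nm. IC50 was taken from inhibition curves of three independent experiments and measured only where inhibition at 100 µM exceeded 50%.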

[33] = target: Mast/stem cell growth factor receptor Kit (Homo sapiens) (UniProt P10721); conditions: 3 uM
Mast/stem cell growth factor receptor Kit (Homo sapiens), sequence (P10721 whole entry): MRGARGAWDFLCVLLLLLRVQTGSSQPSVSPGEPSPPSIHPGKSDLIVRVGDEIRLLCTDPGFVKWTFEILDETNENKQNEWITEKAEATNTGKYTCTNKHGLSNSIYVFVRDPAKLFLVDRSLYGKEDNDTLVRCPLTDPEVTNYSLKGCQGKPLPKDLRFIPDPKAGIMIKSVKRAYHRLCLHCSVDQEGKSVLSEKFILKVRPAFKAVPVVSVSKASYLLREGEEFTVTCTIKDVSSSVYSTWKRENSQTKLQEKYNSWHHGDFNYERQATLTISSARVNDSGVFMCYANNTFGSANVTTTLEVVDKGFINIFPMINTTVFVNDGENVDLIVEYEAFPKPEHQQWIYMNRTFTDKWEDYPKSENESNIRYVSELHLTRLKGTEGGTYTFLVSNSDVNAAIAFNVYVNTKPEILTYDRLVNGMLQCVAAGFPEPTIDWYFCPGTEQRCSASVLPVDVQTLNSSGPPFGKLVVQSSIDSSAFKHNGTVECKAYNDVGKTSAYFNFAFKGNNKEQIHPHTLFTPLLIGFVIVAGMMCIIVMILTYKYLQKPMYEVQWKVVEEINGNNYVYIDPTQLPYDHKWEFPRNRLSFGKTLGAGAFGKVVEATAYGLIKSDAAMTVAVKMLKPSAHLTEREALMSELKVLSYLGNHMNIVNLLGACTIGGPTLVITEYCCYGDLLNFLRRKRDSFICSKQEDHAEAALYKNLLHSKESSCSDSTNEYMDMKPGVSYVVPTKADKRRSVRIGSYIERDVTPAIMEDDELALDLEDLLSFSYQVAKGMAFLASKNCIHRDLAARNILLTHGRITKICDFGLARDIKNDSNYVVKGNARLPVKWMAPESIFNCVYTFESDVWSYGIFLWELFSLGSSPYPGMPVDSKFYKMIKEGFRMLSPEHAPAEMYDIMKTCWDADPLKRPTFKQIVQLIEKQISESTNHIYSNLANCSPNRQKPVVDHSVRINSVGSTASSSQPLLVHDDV

[34] = target: Tyrosine-protein kinase ABL1 (Homo sapiens) (UniProt P00519); test: Inhibition of ABL (unknown origin) at 10 uM after 10 mins by mobility shift assay relative to control
Tyrosine-protein kinase ABL1 (Homo sapiens), sequence (P00519 whole entry): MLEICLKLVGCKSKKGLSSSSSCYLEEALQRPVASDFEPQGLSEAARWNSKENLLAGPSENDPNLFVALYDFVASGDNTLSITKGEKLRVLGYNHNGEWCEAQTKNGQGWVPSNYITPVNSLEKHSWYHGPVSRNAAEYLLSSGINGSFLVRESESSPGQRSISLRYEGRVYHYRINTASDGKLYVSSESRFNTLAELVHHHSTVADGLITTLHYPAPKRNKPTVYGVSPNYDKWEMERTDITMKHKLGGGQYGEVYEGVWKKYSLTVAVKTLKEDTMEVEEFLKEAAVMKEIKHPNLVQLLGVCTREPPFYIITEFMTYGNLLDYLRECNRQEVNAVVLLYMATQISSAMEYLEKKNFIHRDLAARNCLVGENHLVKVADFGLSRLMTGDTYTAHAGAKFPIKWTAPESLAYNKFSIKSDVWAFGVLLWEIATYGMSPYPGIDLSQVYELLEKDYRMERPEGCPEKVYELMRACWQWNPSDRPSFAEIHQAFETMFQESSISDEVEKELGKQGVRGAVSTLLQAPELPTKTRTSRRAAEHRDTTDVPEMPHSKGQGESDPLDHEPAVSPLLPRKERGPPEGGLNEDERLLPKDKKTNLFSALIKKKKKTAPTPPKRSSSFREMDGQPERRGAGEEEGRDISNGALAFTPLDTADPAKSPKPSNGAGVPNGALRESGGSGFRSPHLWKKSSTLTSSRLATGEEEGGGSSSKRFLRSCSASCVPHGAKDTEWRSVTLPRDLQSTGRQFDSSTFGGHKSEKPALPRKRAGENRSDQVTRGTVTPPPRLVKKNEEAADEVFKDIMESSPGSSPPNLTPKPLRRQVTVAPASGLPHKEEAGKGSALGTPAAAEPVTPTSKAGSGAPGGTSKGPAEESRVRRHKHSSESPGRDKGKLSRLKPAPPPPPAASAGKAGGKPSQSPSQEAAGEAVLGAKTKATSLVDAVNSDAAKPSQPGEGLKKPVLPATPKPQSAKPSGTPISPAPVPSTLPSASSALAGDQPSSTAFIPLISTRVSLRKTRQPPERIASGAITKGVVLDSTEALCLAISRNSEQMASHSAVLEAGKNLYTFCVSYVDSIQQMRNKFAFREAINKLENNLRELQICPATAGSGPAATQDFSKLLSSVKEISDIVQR

[35] = target: Ribosomal protein S6 kinase beta-1 (Homo sapiens) (UniProt P23443); conditions: 3 uM
[36] = target: Tyrosine-protein kinase ABL1 (Homo sapiens) (UniProt P00519); test: Inhibition of ABL (unknown origin) at 3 uM after 10 mins by mobility shift assay relative to control
PC-3 = test: Cytotoxicity against human PC3 cells assessed as growth inhibition after 48 hrs by MTT assay; format: functional, cell-based; conditions: PC-3, 48 h
Outline: as §1

[37] = target: Mitogen-activated protein kinase 3 (Homo sapiens) (UniProt P27361); conditions: 3 uM
[38] = target: Fibroblast growth factor receptor 3 (Homo sapiens) (UniProt P22607); conditions: 3 uM
[39] = target: T1, RAC-alpha serine/threonine-protein kinase; test: Inhibition of AKT1 (unknown origin) at 10 uM after 10 mins by mobility shift assay relative to control
[40] = target: T1, RAC-alpha serine/threonine-protein kinase; test: Inhibition of AKT1 (unknown origin) after 10 mins by mobility shift assay
[41] = target: Fibroblast growth factor receptor 1 (Homo sapiens) (UniProt P11362); conditions: 10 uM
[42] = target: Vascular endothelial growth factor receptor 2 (Homo sapiens) (UniProt P35968); test: Inhibition of KDR (unknown origin) at 3 uM after 10 mins by mobility shift assay relative to control
[43] = target: Mast/stem cell growth factor receptor Kit (Homo sapiens) (UniProt P10721); test: Inhibition of cKit (unknown origin) at 10 uM after 10 mins by mobility shift assay relative to control
[44] = target: Platelet-derived growth factor receptor alpha (Homo sapiens) (UniProt P16234); test: Inhibition of PDGFRalpha (unknown origin) at 10 uM after 10 mins by mobility shift assay relative to control
[45] = target: Ribosomal protein S6 kinase beta-1 (Homo sapiens) (UniProt P23443); test: Inhibition of p70S6K (unknown origin) at 10 uM after 10 mins by mobility shift assay relative to control
[46] = target: Aurora kinase B (Homo sapiens) (UniProt Q96GD4); test: Inhibition of Aurora B (unknown origin) at 10 uM after 10 mins by mobility shift assay relative to control
[47] = target: Glycogen synthase kinase-3 beta (Homo sapiens) (UniProt P49841); conditions: 10 uM

Tyrosine-protein kinase Lck (Homo sapiens), sequence (P06239 2-509 limits assumed): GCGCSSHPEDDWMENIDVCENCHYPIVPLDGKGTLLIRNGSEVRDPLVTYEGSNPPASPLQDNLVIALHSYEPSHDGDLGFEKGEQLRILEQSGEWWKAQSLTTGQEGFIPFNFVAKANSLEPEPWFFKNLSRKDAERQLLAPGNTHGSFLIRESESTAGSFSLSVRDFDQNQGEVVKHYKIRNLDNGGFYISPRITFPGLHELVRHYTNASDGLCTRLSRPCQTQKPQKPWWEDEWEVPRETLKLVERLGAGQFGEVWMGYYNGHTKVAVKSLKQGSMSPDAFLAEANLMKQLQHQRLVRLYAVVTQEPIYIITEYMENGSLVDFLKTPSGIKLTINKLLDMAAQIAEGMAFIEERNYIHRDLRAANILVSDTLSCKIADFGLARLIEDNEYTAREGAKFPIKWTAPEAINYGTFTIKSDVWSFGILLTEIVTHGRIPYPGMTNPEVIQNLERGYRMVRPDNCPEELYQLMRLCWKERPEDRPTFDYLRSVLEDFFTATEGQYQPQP
Ribosomal protein S6 kinase alpha-5 (Homo sapiens), sequence (O75582 whole entry, looked up): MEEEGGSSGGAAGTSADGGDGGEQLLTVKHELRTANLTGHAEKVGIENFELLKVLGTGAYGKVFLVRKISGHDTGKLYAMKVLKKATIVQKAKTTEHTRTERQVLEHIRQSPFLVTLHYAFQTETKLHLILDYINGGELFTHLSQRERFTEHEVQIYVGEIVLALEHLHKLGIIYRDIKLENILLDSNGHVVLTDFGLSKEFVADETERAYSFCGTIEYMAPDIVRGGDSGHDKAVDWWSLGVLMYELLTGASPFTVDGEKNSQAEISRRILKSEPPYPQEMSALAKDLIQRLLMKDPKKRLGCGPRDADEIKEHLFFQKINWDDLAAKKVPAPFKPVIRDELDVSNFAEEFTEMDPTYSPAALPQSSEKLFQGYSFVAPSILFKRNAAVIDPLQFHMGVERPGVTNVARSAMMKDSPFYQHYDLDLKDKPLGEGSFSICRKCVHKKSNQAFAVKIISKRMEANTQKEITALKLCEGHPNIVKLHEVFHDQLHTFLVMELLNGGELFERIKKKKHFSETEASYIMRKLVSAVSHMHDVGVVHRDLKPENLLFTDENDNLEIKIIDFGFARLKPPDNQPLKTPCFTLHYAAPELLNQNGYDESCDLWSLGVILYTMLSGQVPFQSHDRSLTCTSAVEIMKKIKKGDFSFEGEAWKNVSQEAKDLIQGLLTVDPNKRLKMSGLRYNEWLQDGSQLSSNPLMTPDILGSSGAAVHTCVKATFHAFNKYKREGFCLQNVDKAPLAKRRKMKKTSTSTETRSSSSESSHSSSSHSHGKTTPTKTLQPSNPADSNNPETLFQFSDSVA

Structure (SMILES): O=C1Nc2ccccc2/C1=C/c1c[nH]nc1-c1ccccc1[N+](=O)[O-]
- inhibition [1]: 55%
- inhibition [2]: 31%
- inhibition [3]: 33%
- inhibition [4]: 65%
- inhibition [5]: 20%
- inhibition [6]: 30%
- inhibition [7]: 65%
- inhibition [8]: 49%
- inhibition [9]: 7.8%
- inhibition [10]: 6.7%
- inhibition [11]: 36%
- inhibition [12]: 71%
- inhibition [13]: 44%
- inhibition [14]: 61%
- inhibition [15]: 12%
- inhibition [16]: 37%
- inhibition [17]: 57%
- inhibition [18]: 4.4%
- inhibition [19]: 27%
- inhibition [20]: 19%
- inhibition [21]: 25%
- inhibition [22]: 25%
- inhibition [23]: 4.7%
- inhibition [24]: 31%
- inhibition [25]: 16%
- IC50 [26]: 500 nM
- inhibition [27]: 13%
- inhibition [28]: 6.2%
- inhibition [29]: 93.4%
- inhibition [30]: 55%
- inhibition [31]: 4.2%
- IC50 [32]: 11 nM
- IC50 (MCF7): 14800 nM
- inhibition [33]: 55%
- inhibition [34]: 67%
- inhibition [35]: 44%
- inhibition [36]: 43%
- IC50 (PC-3): 9320 nM
- inhibition [37]: 31%
- inhibition [38]: 44%
- inhibition [39]: 8.3%
- IC50 [40]: 11 nM
- inhibition [41]: 65%
- inhibition [42]: 39%
- inhibition [43]: 64%
- inhibition [44]: 38%
- inhibition [45]: 71%
- inhibition [46]: 34%
- inhibition [47]: 40%
